Experimental data from ChEMBL document CHEMBL4346672, “Antimicrobial and KPC/AmpC inhibitory activity of functionalized benzosiloxaboroles” (Eur J Med Chem, 2019).
The source made the active and inactive calls. The calls are words filed in the database; no cut-off is given here.

How the values were obtained:
Staphylococcus aureus = experiment: Antibacterial activity against Staphylococcus aureus ATCC 6538P assessed as diameter of zone inhibition measured after 18 hrs by CLSI disc diffusion method; type: functional
How it was run: (§1)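 Disc diffusion on Mueller-Hinton II agar. Compounds dissolved in DMSO. Strains stored at -80 °C and subcultured twice on tryptic soy agar before testing. Inhibition zones read after 35 °C, 18 h.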

[1] = Dissociation constant, pKa1 of compound in 0.1 M NaOH by potentiometric analysis; type: physicochemical
Candida albicans = experiment: Antifungal activity against Candida albicans ATCC 90028 assessed as diameter of zone inhibition incubated for 24 hrs by CLSI disc diffusion method; type: functional
How it was run: (§2)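 Yeast disc diffusion on Mueller-Hinton agar supplemented with 2% glucose and 0.5 mg/L methylene blue. Compounds in DMSO. Yeasts subcultured on Sabouraud dextrose agar before testing. Zones read after 35 °C, 24 h.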

Candida parapsilosis = experiment: Antifungal activity against Candida parapsilosis ATCC 22019 assessed as diameter of zone inhibition incubated for 24 hrs by CLSI disc diffusion method; type: functional; how it was run: as §2
Candida tropicalis = experiment: Antifungal activity against Candida tropicalis IBA 171 assessed as diameter of zone inhibition incubated for 24 hrs by CLSI disc diffusion method; type: functional; how it was run: as §2
[2] = system: Meyerozyma guilliermondii; experiment: Antifungal activity against Candida guilliermondii IBA 155 assessed as diameter of zone inhibition incubated for 24 hrs by CLSI disc diffusion method; type: functional; how it was run: as §2
Pichia kudriavzevii = experiment: Antifungal activity against Candida krusei ATCC 6258 assessed as diameter of zone inhibition incubated for 24 hrs by CLSI disc diffusion method; type: functional; how it was run: as §2
Saccharomyces cerevisiae = experiment: Antifungal activity against Saccharomyces cerevisiae ATCC 9763 diameter of zone inhibition incubated for 24 hrs by CLSI disc diffusion method; type: functional
How it was run: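 Disc-diffusion run on Mueller-Hinton II agar with 2% glucose and 0.5 mg/L methylene blue, using compounds in DMSO. Yeast was precultured on Sabouraud dextrose agar (24–48 h, 30 °C). Zones read after 24 h at 35 °C.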

[3] = system: Staphylococcus epidermidis; experiment: Antibacterial activity against Staphylococcus epidermidis ATCC 12228 assessed as diameter of zone inhibition measured after 18 hrs by CLSI disc diffusion method; type: functional; how it was run: as §1
Enterococcus faecalis = experiment: Antibacterial activity against Enterococcus faecalis ATCC 29212 assessed as diameter of zone inhibition measured after 18 hrs by CLSI disc diffusion method; type: functional; how it was run: as §1
Enterococcus faecium = experiment: Antibacterial activity against Enterococcus faecium ATCC 6057 assessed as diameter of zone inhibition measured after 18 hrs by CLSI disc diffusion method; type: functional; how it was run: as §1
Bacillus subtilis = experiment: Antibacterial activity against Bacillus subtilis ATCC 6633 assessed as diameter of zone inhibition measured after 18 hrs by CLSI disc diffusion method; type: functional; how it was run: as §1
Escherichia coli = experiment: Antibacterial activity against Escherichia coli ATCC 25922 assessed as diameter of zone inhibition measured after 18 hrs by CLSI disc diffusion method; type: functional; how it was run: as §1
Proteus mirabilis = experiment: Antibacterial activity against Proteus mirabilis ATCC 12453 assessed as diameter of zone inhibition measured after 18 hrs by CLSI disc diffusion method; type: functional; how it was run: as §1
Enterobacter cloacae = experiment: Antibacterial activity against Enterobacter cloacae DSM 6234 assessed as diameter of zone inhibition measured after 18 hrs by CLSI disc diffusion method; type: functional; how it was run: as §1
Pseudomonas aeruginosa = experiment: Antibacterial activity against Pseudomonas aeruginosa ATCC 27853 assessed as diameter of zone inhibition measured after 18 hrs by CLSI disc diffusion method; type: functional, organism-based; how it was run: as §1
Acinetobacter baumannii = experiment: Antibacterial activity against Acinetobacter baumannii ATCC 19606 assessed as diameter of zone inhibition measured after 18 hrs by CLSI disc diffusion method; type: functional; how it was run: as §1
[4] = system: Stenotrophomonas maltophilia; experiment: Antibacterial activity against Stenotrophomonas maltophilia ATCC 13637 assessed as diameter of zone inhibition measured after 18 hrs by CLSI disc diffusion method; type: functional; how it was run: as §1
Burkholderia cepacia = experiment: Antibacterial activity against Burkholderia cepacia ATCC 25416 assessed as diameter of zone inhibition measured after 18 hrs by CLSI disc diffusion method; type: functional; how it was run: as §1
[5] = system: Bordetella bronchiseptica; experiment: Antibacterial activity against Bordetella bronchiseptica ATCC 4617 assessed as diameter of zone inhibition measured after 18 hrs by CLSI disc diffusion method; type: functional; how it was run: as §1
Klebsiella pneumoniae = conditions: ATCC 13883
Serratia marcescens = conditions: ATCC 13880

| SMILES | diameter of the inhibition zone (DIZ) (Staphylococcus aureus) | pKa [1] | diameter of the inhibition zone (DIZ) (Candida albicans) | diameter of the inhibition zone (DIZ) (Candida parapsilosis) | diameter of the inhibition zone (DIZ) (Candida tropicalis) | diameter of the inhibition zone (DIZ) [2] | diameter of the inhibition zone (DIZ) (Pichia kudriavzevii) | diameter of the inhibition zone (DIZ) (Saccharomyces cerevisiae) | diameter of the inhibition zone (DIZ) [3] | diameter of the inhibition zone (DIZ) (Enterococcus faecalis) | diameter of the inhibition zone (DIZ) (Enterococcus faecium) | diameter of the inhibition zone (DIZ) (Bacillus subtilis) | diameter of the inhibition zone (DIZ) (Escherichia coli) | diameter of the inhibition zone (DIZ) (Proteus mirabilis) | diameter of the inhibition zone (DIZ) (Enterobacter cloacae) | diameter of the inhibition zone (DIZ) (Pseudomonas aeruginosa) | diameter of the inhibition zone (DIZ) (Acinetobacter baumannii) | diameter of the inhibition zone (DIZ) [4] | diameter of the inhibition zone (DIZ) (Burkholderia cepacia) | diameter of the inhibition zone (DIZ) [5] | further results |
| --- | --- | --- | --- | --- | --- | --- | --- | --- | --- | --- | --- | --- | --- | --- | --- | --- | --- | --- | --- | --- | --- |
| C[Si]1(C)OB(O)c2cccc(Br)c21 | 35 mm | 6.5 | 17 mm | 12 mm | 14 mm | 25 mm | 24 mm | 30 mm | 30 mm | 16 mm | 24 mm | 30 mm | inactive | 15 mm | inactive | inactive | inactive | 13 mm | inactive | inactive | DIZ (Klebsiella pneumoniae): inactive; DIZ (Serratia marcescens): inactive |
| C[Si]1(C)OB(O)c2cccc(Cl)c21 | 34 mm | 6.5 | 17 mm | 12 mm | 12 mm | 25 mm | 17 mm | 30 mm | 33 mm | 15 mm | 20 mm | 32 mm | inactive | 19 mm | inactive | inactive | inactive | 13 mm | inactive | inactive | DIZ (Klebsiella pneumoniae): inactive; DIZ (Serratia marcescens): inactive |
